Results reported in ChEMBL document CHEMBL1121388, “Analgesic narcotic antagonists. 2. 8-Alkymorphinan-6-ones” (J Med Chem, 1980).
Activity calls are given as the source filed them. The calls are words filed in the database; no cut-off is given here.

Legend:
Rattus norvegicus [1] = experiment: The %change in weight from day 0 to day1 after administering the compound at dose of 80 (mg/kg)/day in rat; assay type: functional
How it was run: (§1)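 Rat physical dependence liability study: drug infused at the stated mg/kg/day for 6 days, with saline-infused controls for 6 days. Body weight was recorded daily and expressed as % change from day 0 on days 1–4. Groups of 4–6 rats; values are means ±.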

Rattus norvegicus [2] = experiment: The %change in weight from day 0 to day 2 after administering the compound at dose of 40 (mg/kg)/day in rat; assay type: functional; how it was run: as §1
Rattus norvegicus [3] = experiment: The %change in weight from day 0 to day 3 after administering the compound at dose of 80 (mg/kg)/day in rat; assay type: functional; how it was run: as §1
Rattus norvegicus [4] = experiment: The %change in weight from day 0 to day 4 after administering the compound at dose of 80 (mg/kg)/day in rat; assay type: functional; how it was run: as §1
Rattus norvegicus [5] = experiment: The %change in weight from day 0 to day 4 after administering the compound at dose of 40 (mg/kg)/day in rat; assay type: functional; how it was run: as §1
Rattus norvegicus [6] = experiment: The %change in weight from day 0 to day1 after administering the compound at dose of 40 (mg/kg)/day in rat; assay type: functional; how it was run: as §1
Rattus norvegicus [7] = experiment: The %change in weight from day 0 to day 2 after administering the compound at dose of 80 (mg/kg)/day in rat; assay type: functional; how it was run: as §1
Rattus norvegicus [8] = experiment: The %change in weight from day 0 to day 3 after administering the compound at dose of 40 (mg/kg)/day in rat; assay type: functional; how it was run: as §1
Mus musculus = experiment: The effective dose was measured by using mouse writhing assay after the compound administered subcutaneously.; assay type: functional; details: sc
How it was run: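 Analgesia in the mouse writhing test induced by acetic acid, with compound given subcutaneously. Salts were dissolved in distilled H₂O; free bases were dissolved by dropwise 1 N HCl and then diluted.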

Rattus norvegicus [9] = experiment: The Effective dose was measured by using rat tail flick assay after the compound administered intraperitoneally at a dose of 7.7 umol/kg; IA means inactive at the given dose; assay type: functional, organism-based
Rattus norvegicus [10] = experiment: The Effective dose was measured by using rat tail flick assay after the compound administered subcutaneously; lethal at the given dose; assay type: organism-based; details: in vivo, sc
How it was run: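 Agonist activity in the rat heat-stimulus tail-flick test. Drug was given subcutaneously and rats were tested 20 min after dosing. Salts were dissolved in distilled H₂O; free bases were dissolved with dropwise 1 N HCl and then diluted. ED₅₀ or inactivity/lethality recorded at the dose indicated.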

Row | SMILES | Change (Rattus norvegicus [1]) [%] | Change (Rattus norvegicus [2]) [%] | Change (Rattus norvegicus [3]) [%] | Change (Rattus norvegicus [4]) [%] | Change (Rattus norvegicus [5]) [%] | Change (Rattus norvegicus [6]) [%] | Change (Rattus norvegicus [7]) [%] | Change (Rattus norvegicus [8]) [%] | ED50 (Mus musculus) [µmol/kg] | ED50 (Rattus norvegicus [9]) | ED50 (Rattus norvegicus [10]) [µM/kg]
1 | C[C@H]1CC(=O)CC23CCN(CC4CCC4)C(Cc4ccc(O)cc42)[C@H]13.O=C(O)C(O)C(O)C(=O)O (some centres not stated) | 1.7 | 2 | 5.3 | 9.5 | 9.6 | 1.2 | 3.1 | 6.1 | – | – | –
2 | CCC1CCCC23CCN(CC4CCC4)C(Cc4ccc(OC)cc42)[C@H]13 (some centres not stated) | – | – | – | – | – | – | – | – | > 25 | inactive | –
3 | COc1ccc2c(c1)C13CCN(C)C(C2)[C@H]1[C@H](C)CC(=O)C3 (some centres not stated) | – | – | – | – | – | – | – | – | 2.65 | – | 9
